The subject of one data set is Bacillus subtilis. Description: Antibacterial activity against Bacillus subtilis ATCC 11774 after 18 to 20 hrs by microbroth dilution method. The class given is functional. Put shortly: (§1)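 Inoculum from a 4–6-h broth adjusted to 0.5 McFarland, final 5 × 10⁵ CFU/mL. Incubation at 35°C for 18–20 h. MIC taken as the lowest concentration giving complete inhibition of visible growth; three experiments.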
Background: In broth dilution the organism is exposed to a series of concentrations in liquid medium.

Data set [1] concerns Staphylococcus aureus. The data set is described as follows: Antibacterial activity against Staphylococcus aureus ATCC 11632 after 18 to 20 hrs by microbroth dilution method. The class given is functional. In a few lines: as §1
The subject of data set [2] is Staphylococcus epidermidis. The data set is described as follows: Antibacterial activity against Staphylococcus epidermidis ATCC 12228 after 18 to 20 hrs by microbroth dilution method. Type of data set: functional. Put shortly: as §1
The next data set relates to Escherichia coli. The data set is described as follows: Antibacterial activity against Escherichia coli ATCC 25922 measured after 18 to 20 hrs by microbroth dilution method. Type of data set: functional. Put shortly:
as §1

For a further data set, the system named is Klebsiella pneumoniae. Description: Antibacterial activity against measured after Klebsiella pneumoniae ATCC 4352 measured after 18 to 20 hrs by microbroth dilution method. The class given is functional. In a few lines: as §1
In the next data set the test system is Pseudomonas aeruginosa. Description: Antibacterial activity against Pseudomonas aeruginosa […] measured after 18 to 20 hrs by microbroth dilution method. Type of data set: functional. In a few lines:
as §1

The test system of a further data set is Salmonella typhimurium. Description: Antibacterial activity against Salmonella typhimurium ATCC 14028 measured after 18 to 20 hrs by microbroth dilution method. The class given is functional, Salmonella enterica subsp. enterica serovar Typhimurium. To be noted: Salmonella enterica. Put shortly:
as §1

For data set [3], the system named is Staphylococcus aureus. Description: Antibacterial activity against Staphylococcus aureus MRSA198 clinical isolate-3 measured after 18 to 20 hrs by microbroth dilution method. The class given is functional. Conditions: MRSA198 isolate-3.
The next data set concerns Aspergillus niger. The data set is described as follows: Antifungal activity against Aspergillus niger ATCC 439 measured after 72 hrs by agar dilution method. Type of data set: functional. To be noted: ATCC 439, 72 h. Put shortly:
(§2)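 Agar dilution on Sabouraud dextrose agar, with compounds at […] to 0.78 μM in twofold steps. Fungal suspensions at 10 CFU/mL as printed were applied to the compound-containing plates. Incubation at 35°C; MIC read after 72 h. Three experiments.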
In general terms: Agar dilution tests growth on a series of plates holding different concentrations.

The test system of the next data set is Aspergillus flavus. Description: Antifungal activity against Aspergillus flavus ATCC 204304 measured after 72 hrs by agar dilution method. Type of data set: functional. Conditions: ATCC 204304, 72 h. In a few lines:
as §2

A further data set concerns Candida albicans. The data set is described as follows: Antifungal activity against Candida albicans ATCC 7754 after 72 hrs by agar dilution method. The class given is functional. Conditions: ATCC 7754, 72 h. Put shortly:
as §2

A further data set deals with Saccharomyces cerevisiae. Description: Antifungal activity against Saccharomyces cerevisiae SH 20 after 72 hrs by agar dilution method. The class given is functional. To be noted: SH 20, 72 h. In a few lines: as §2
The nature of data set [4]: Cytotoxicity against mouse RAW264.7 cells assessed as growth inhibition at 50 ug/mL after 120 hrs by MTT assay relative to control. To be noted: read-out: GI. Type of data set: cell-based. In a few lines:
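RAW 264.7 mouse macrophages were seeded at 25,000 cells/well and left to attach overnight. Compound in DMSO was added from a 200× concentrate, in duplicate wells, to a 50 μg/mL test level; DMSO served as control. Exposure 120 h at 37°C in 5% CO₂. MTT (4 mg/mL in PBS) was added for 4 h, formazan dissolved in DMSO, and absorbance read at 560 nm. Viability expressed as % of untreated cells, mean ± SE of at least three independent experiments.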
(Formazan colour is commonly taken as a measure of viable cells.)

For data set [5], the system named is Staphylococcus aureus. Description: Antibacterial activity against Staphylococcus aureus MRSA198 clinical isolate-1 measured after 18 to 20 hrs by microbroth dilution method. Type of data set: functional. Conditions: MRSA198 isolate-1.
The subject of data set [6] is Staphylococcus aureus. Description: Antibacterial activity against Staphylococcus aureus MRSA198 clinical isolate-2 measured after 18 to 20 hrs by microbroth dilution method. The class given is functional. Conditions: MRSA198 isolate-2.

The term MIC denotes the smallest concentration in the dilution series that meets the test's criterion for growth inhibition.

Converted amounts (≈) assume the structure as drawn.

Turning to `COc1cccc(C2C(C#N)=C(N)Oc3cc(OCc4cn([C@@H]5O[C@H](COC(C)=O)[C@@H](OC(C)=O)[C@H](OC(C)=O)[C@H]5OC(C)=O)nn4)ccc32)c1` (stereo partly specified), the MIC with Bacillus subtilis came to 200 µM (≈ 141 µg/mL); in the data set on Staphylococcus aureus [1] it was 400 µM (≈ 282 µg/mL); in [2], 100 µM (≈ 70.6 µg/mL); against Escherichia coli, 200 µM (≈ 141 µg/mL); in the data set with Klebsiella pneumoniae, 6.25 µM (≈ 4.41 µg/mL); in the data set on Pseudomonas aeruginosa, 400 µM (≈ 282 µg/mL). In addition, the minimum inhibitory concentration (MIC) was 100 µM (≈ 70.6 µg/mL) in the data set with Salmonella typhimurium; 400 µM (≈ 282 µg/mL) in the data set on Staphylococcus aureus [3]; 400 µM (≈ 282 µg/mL) in the data set on Aspergillus niger; 1.56 µM (≈ 1.1 µg/mL) against Aspergillus flavus; 400 µM (≈ 282 µg/mL) with Candida albicans; 25 µM (≈ 17.6 µg/mL) with Saccharomyces cerevisiae. Moreover, the inhibition at 120 h, 50 ug/mL in data set [4] came to 25.1%.

On to `CC(=O)OC[C@H]1O[C@@H](n2cc(COc3ccc4c(c3)OC(N)=C(C#N)C4c3ccccc3[N+](=O)[O-])nn2)[C@H](OC(C)=O)[C@@H](OC(C)=O)[C@@H]1OC(C)=O` (stereo partly specified), for which the MIC was 100 µM (≈ 72.1 µg/mL) against Bacillus subtilis; 6.25 µM (≈ 4.5 µg/mL) in the data set with Staphylococcus aureus [1]; 12.5 µM (≈ 9.01 µg/mL) in data set [2]; 50 µM (≈ 36 µg/mL) with Escherichia coli; 400 µM (≈ 288 µg/mL) with Klebsiella pneumoniae; 400 µM (≈ 288 µg/mL) against Pseudomonas aeruginosa. Moreover, the minimum inhibitory concentration (MIC) against Staphylococcus aureus [5] came out at 6.25 µM (≈ 4.5 µg/mL); against Staphylococcus aureus [6], 1.56 µM (≈ 1.12 µg/mL); against Staphylococcus aureus [3], 3.12 µM (≈ 2.25 µg/mL); in the data set on Aspergillus niger, 400 µM (≈ 288 µg/mL); against Aspergillus flavus it was 6.25 µM (≈ 4.5 µg/mL); with Candida albicans it was 50 µM (≈ 36 µg/mL). Moreover, the inhibition at 120 h, 50 ug/mL in [4] stood at 15.4%.

Consider `CC(=O)OC[C@H]1O[C@@H](n2cc(COc3ccc4c(c3)OC(N)=C(C#N)C4c3ccc(N(C)C)cc3)nn2)[C@H](OC(C)=O)[C@@H](OC(C)=O)[C@@H]1OC(C)=O` (stereo partly specified), for which the MIC was 100 µM (≈ 71.9 µg/mL) against Bacillus subtilis; 100 µM (≈ 71.9 µg/mL) against Staphylococcus aureus [1]; 12.5 µM (≈ 8.98 µg/mL) against Escherichia coli; 1.56 µM (≈ 1.12 µg/mL) with Pseudomonas aeruginosa; 50 µM (≈ 35.9 µg/mL) in the data set with Salmonella typhimurium; 400 µM (≈ 287 µg/mL) in the data set with Staphylococcus aureus [5]. Besides, the minimal inhibitory concentration (MIC) against Staphylococcus aureus [6] worked out at 400 µM (≈ 287 µg/mL); in the data set on Staphylococcus aureus [3], 200 µM (≈ 144 µg/mL); against Aspergillus flavus it was 12.5 µM (≈ 8.98 µg/mL); with Candida albicans it was 12.5 µM (≈ 8.98 µg/mL); in the data set on Saccharomyces cerevisiae, 100 µM (≈ 71.9 µg/mL). In data set [4], the inhibition at 120 h, 50 ug/mL worked out at 19.6%.

Regarding `O=C(O)c1cn(C2CC2)c2cc(N3CCNCC3)c(F)cc2c1=O` [CIPROFLOXACIN], the MIC was determined as 3.12 µM (≈ 1.03 µg/mL) against Bacillus subtilis; 3.12 µM (≈ 1.03 µg/mL) against Staphylococcus aureus [1]; 3.12 µM (≈ 1.03 µg/mL) in data set [2]; 1.56 µM (≈ 0.517 µg/mL) in the data set with Escherichia coli; 1.56 µM (≈ 0.517 µg/mL) in the data set with Klebsiella pneumoniae; 1.56 µM (≈ 0.517 µg/mL) against Pseudomonas aeruginosa. Further, inhibition of growth with Salmonella typhimurium (MIC) required 1.56 µM (≈ 0.517 µg/mL).

Regarding `COc1cccc(OC)c1C(=O)N[C@@H]1C(=O)N2[C@@H]1SC(C)(C)[C@@H]2C(=O)O` [METHICILLIN], the MIC (with Bacillus subtilis; against Staphylococcus aureus [1]; in data set [2]; in the data set with Escherichia coli; with Klebsiella pneumoniae; in the data set on Pseudomonas aeruginosa) was 400 µM (≈ 152 µg/mL) in each case. The compound further came in with an MIC with Salmonella typhimurium of 400 µM (≈ 152 µg/mL).

On to `Clc1ccc(COC(Cn2ccnc2)c2ccc(Cl)cc2Cl)c(Cl)c1` (stereo unspecified) [MICONAZOLE], for which the minimum inhibitory concentration (MIC) in the data set on Aspergillus niger stood at 1.56 µM (≈ 0.649 µg/mL); in the data set with Aspergillus flavus, 1.56 µM (≈ 0.649 µg/mL); in the data set with Candida albicans, 3.12 µM (≈ 1.3 µg/mL); with Saccharomyces cerevisiae, 3.12 µM (≈ 1.3 µg/mL).

As to `CN[C@H](CC(C)C)C(=O)N[C@H]1C(=O)N[C@@H](CC(N)=O)C(=O)N[C@H]2C(=O)N[C@H]3C(=O)N[C@H](C(=O)N[C@H](C(=O)O)c4cc(O)cc(O)c4-c4cc3ccc4O)[C@H](O)c3ccc(c(Cl)c3)Oc3cc2cc(c3O[C@@H]2O[C@H](CO)[C@@H](O)[C@H](O)[C@H]2O[C@H]2C[C@](C)(N)[C@H](O)[C@H](C)O2)Oc2ccc(cc2Cl)[C@H]1O` [VANCOMYCIN], the MIC amounted to 0.78 µM (≈ 1.13 µg/mL) against Bacillus subtilis; 1.56 µM (≈ 2.26 µg/mL) in the data set with Staphylococcus aureus [1]; 3.12 µM (≈ 4.52 µg/mL) in data set [2]; 3.12 µM (≈ 4.52 µg/mL) against Escherichia coli; 3.12 µM (≈ 4.52 µg/mL) in the data set on Klebsiella pneumoniae; 3.12 µM (≈ 4.52 µg/mL) with Pseudomonas aeruginosa. In addition, the minimal inhibitory concentration (MIC) against Salmonella typhimurium stood at 3.12 µM (≈ 4.52 µg/mL); in the data set on Staphylococcus aureus [5] it was 1.55 µM (≈ 2.25 µg/mL); against Staphylococcus aureus [6], 1.56 µM (≈ 2.26 µg/mL); in the data set on Staphylococcus aureus [3], 1.56 µM (≈ 2.26 µg/mL).

The values above are taken from ChEMBL document CHEMBL4390647, “Efficient click chemistry towards novel 1H-1,2,3-triazole-tethered 4H-chromene-d-glucose conjugates: Design, synthesis and evaluation of in vitro antibacterial, MRSA and antifungal activities” (Eur J Med Chem, 2019).
